In ChEMBL document CHEMBL2331279, “Rational design and synthesis of 4-substituted 2-pyridin-2-ylamides with inhibitory effects on SH2 domain-containing inositol 5'-phosphatase 2 (SHIP2)” (Eur J Med Chem, 2013) one finds IC50 and inhibition data, which are given here for twelve molecules.

Activity calls are given as the source filed them. No cut-off for these calls is given here.

The first experiment has as its target T1, Phosphatidylinositol 3,4,5-trisphosphate 5-phosphatase 2 (Homo sapiens, UniProt O15357).
T1 sequence (O15357 whole entry): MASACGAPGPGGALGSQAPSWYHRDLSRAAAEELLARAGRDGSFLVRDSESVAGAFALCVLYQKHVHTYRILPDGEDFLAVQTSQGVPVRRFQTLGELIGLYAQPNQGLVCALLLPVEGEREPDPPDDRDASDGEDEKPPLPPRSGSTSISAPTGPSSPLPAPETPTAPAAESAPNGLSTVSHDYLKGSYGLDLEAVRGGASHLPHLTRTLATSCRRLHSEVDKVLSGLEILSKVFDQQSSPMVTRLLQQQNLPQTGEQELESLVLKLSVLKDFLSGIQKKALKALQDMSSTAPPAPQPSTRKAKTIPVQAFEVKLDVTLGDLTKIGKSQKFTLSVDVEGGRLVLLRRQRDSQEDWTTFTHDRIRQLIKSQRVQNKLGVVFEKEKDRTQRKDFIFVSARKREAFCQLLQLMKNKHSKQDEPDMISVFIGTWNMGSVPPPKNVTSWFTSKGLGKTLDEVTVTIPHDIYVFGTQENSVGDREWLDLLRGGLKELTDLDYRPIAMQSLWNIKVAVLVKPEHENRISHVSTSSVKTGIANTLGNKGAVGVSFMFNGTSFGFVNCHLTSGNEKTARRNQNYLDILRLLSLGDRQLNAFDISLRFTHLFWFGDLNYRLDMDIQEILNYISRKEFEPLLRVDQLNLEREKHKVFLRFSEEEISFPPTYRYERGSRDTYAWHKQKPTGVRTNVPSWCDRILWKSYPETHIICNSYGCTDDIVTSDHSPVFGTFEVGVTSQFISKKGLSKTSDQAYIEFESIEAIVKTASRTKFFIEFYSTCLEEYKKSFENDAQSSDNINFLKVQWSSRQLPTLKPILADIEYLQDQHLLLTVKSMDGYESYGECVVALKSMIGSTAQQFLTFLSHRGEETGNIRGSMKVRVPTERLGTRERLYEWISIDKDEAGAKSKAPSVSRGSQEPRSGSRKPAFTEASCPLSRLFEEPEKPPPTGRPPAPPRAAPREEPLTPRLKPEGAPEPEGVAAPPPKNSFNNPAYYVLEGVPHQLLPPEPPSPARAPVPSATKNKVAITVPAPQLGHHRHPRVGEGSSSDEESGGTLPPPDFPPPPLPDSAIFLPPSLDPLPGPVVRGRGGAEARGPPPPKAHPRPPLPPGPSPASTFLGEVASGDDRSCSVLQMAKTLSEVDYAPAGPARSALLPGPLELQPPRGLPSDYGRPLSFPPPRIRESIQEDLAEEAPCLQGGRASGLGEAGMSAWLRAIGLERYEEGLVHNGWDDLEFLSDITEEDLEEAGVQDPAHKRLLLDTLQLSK
In words: Inhibition of SHIP2 (unknown origin).
Settings: not given
Molecule `CC(C)N(CCNc1ccc(-c2cc(-c3ccc(F)cc3)n(-c3ccc(Cl)c(Cl)c3)n2)cn1)C(C)C` gave an IC50 of 1100 nM.

For the next experiment, the target named is T2, Phosphatidylinositol 3,4,5-trisphosphate 5-phosphatase 2 (Mus musculus) (UniProt Q6P549).
T2 sequence (whole entry): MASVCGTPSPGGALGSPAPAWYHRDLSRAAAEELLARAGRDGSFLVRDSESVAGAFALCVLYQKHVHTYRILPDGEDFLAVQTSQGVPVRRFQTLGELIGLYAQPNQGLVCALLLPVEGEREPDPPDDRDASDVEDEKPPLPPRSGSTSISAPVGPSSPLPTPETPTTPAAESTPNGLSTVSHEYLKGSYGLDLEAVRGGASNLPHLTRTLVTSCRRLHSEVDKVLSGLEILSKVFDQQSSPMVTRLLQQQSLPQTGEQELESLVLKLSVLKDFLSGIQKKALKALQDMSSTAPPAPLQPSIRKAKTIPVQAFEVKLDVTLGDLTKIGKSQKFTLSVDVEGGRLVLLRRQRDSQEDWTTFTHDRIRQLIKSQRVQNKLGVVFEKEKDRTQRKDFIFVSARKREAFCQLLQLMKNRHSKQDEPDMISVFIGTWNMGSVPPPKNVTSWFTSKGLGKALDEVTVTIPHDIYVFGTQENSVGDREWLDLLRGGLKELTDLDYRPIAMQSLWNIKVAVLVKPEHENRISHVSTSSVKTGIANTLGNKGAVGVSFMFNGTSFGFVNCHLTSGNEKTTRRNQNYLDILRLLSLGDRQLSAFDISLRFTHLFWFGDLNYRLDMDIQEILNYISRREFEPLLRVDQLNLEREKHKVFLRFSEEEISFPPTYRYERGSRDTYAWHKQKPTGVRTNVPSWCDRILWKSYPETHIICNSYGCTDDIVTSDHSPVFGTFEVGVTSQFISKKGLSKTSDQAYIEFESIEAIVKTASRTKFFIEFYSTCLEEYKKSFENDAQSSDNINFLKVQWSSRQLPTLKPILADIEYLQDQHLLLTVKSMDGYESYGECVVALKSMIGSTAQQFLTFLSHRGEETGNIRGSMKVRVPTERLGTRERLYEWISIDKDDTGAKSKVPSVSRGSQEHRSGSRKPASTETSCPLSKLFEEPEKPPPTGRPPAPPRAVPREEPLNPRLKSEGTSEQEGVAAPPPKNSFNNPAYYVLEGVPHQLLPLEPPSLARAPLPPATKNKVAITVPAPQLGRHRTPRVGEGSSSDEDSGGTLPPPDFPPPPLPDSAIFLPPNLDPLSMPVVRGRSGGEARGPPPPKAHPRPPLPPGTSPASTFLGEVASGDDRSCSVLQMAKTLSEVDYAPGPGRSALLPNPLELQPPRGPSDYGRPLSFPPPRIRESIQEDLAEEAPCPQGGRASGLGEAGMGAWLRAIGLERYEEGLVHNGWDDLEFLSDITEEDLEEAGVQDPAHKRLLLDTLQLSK
The experiment in a line: Inhibition of SHIP2 in mouse 3T3L1 cells assessed as reduction of TNF-alpha induced decrease in insulin-stimulated Akt phosphorylation at Thr308 at 10 uM treated for 15 mins after TNF alpha challenge for 16 hrs and prior to insulin stimulation measured after 2 hrs by Western blot analysis. It counts as cell-based. The conditions noted are these: 3T3-L1. In outline: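 3T3-L1 fibroblasts differentiated into adipocytes, then serum-starved 16 h with TNFα 20 ng/mL. Treated with compound 10 µM or 0.1% DMSO for 15 min, then stimulated with 17 nM insulin at 37 °C for 2 h. Cells lysed on ice at pH 7.5 and Thr308 phospho-Akt measured by western blot. Results given as fold change versus TNFα+insulin control. Mean ± SE.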
In general terms: In western blotting, separated proteins are transferred to a membrane and probed.
As to `O=C(Cc1c(F)cccc1F)Nc1cc(COCc2ccc(F)cc2)ccn1`, the inhibition entry is “Active”. For `O=C(CCc1ccccc1)Nc1cc(OCc2ccc(Cl)cc2)ccn1`, the inhibition result is “Active”. With `O=C(Cc1ccccc1)Nc1cc(COCc2ccc(Cl)cc2)ccn1`, the inhibition entry was “Active”. For the molecule `O=C(CCc1ccccc1)Nc1cc(COCc2ccc(Cl)cc2)ccn1`, the inhibition entry is “Active”. On to `O=C(CCc1ccccc1)Nc1cc(COCc2ccc(F)cc2)ccn1`, for which the inhibition entry is “Active”. Take `O=C(Cc1c(F)cccc1F)Nc1cc(OCc2ccc(F)cc2)ccn1`: the inhibition entry was “Active”. `O=C(Cc1ccccc1C(F)(F)F)Nc1cc(OCc2ccc(Cl)cc2)ccn1`: the inhibition result was “Active”. In the case of `O=C(Cc1ccccc1)Nc1cc(OCc2ccc(F)cc2)ccn1`, the inhibition result was “Active”. Turning to `O=C(Cc1cc(F)cc(F)c1)Nc1cc(COCc2ccc(F)cc2)ccn1`, the inhibition entry is “Active”. On to `O=C(Cc1ccc(F)cc1)Nc1cc(OCc2ccc(F)cc2)ccn1`, for which the inhibition result is “Active”. For the molecule `O=C(CCc1ccccc1)Nc1cc(COCc2ccccc2)ccn1`, the inhibition entry is “Active”.

For orientation: IC50 means the concentration at which inhibition is half-maximal. A higher IC50 goes with lower potency.
